Reference: ChEMBL document CHEMBL1149586 (Bioorg Med Chem, 2007)
pIC50: −log10 of the molar value.

Key:
[1] = target: Matrix metalloproteinase-14 (Homo sapiens, UniProt P50281); assay: Inhibition of MMP14
Interstitial collagenase = target: T1, Interstitial collagenase (Homo sapiens, UniProt P03956); assay: Inhibition of MMP1
T1 sequence (P03956 whole entry): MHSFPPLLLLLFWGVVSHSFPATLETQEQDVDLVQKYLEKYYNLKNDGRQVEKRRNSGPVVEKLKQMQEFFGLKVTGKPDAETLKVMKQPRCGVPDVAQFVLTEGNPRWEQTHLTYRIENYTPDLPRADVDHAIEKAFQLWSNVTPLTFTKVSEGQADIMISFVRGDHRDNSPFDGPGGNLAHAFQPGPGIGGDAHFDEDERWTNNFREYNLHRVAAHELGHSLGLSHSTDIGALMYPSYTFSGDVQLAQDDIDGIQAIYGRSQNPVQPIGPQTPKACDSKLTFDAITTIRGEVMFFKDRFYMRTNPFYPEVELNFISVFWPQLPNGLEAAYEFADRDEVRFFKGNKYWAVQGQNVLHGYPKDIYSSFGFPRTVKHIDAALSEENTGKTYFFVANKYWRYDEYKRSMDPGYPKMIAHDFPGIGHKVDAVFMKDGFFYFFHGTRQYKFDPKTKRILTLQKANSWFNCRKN

[2] = target: 72 kDa type IV collagenase (Homo sapiens, UniProt P08253); assay: Inhibition of MMP2
Sequence of 72 kDa type IV collagenase (P08253 whole entry): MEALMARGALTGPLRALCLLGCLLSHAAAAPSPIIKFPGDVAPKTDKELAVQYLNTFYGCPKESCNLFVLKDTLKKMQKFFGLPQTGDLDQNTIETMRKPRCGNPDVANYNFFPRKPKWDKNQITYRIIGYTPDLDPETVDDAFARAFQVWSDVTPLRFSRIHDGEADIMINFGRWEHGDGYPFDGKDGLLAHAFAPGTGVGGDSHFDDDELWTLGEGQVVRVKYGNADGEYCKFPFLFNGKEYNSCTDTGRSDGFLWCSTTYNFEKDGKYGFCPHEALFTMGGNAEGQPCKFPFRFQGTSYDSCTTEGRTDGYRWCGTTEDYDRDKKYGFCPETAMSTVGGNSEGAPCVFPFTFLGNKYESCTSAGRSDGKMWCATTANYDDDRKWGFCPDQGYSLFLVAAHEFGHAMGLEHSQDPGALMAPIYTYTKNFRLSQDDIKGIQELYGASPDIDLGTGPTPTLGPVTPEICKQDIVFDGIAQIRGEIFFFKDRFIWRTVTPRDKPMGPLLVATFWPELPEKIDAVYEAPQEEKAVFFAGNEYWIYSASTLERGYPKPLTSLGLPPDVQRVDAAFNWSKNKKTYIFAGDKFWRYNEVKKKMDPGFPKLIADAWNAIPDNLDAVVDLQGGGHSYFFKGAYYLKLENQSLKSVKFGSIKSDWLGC
Summary of the method: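 Incubated with compound at 1 to 5000 nM. Started with a fluorogenic quenched peptide substrate (1–10 nM). Initial hydrolysis rate, with (Vi) and without (Vo) compound, was followed by fluorescence.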

Stromelysin-1 = Stromelysin-1 (Homo sapiens, UniProt P08254); assay: Inhibition of MMP3
Sequence of Stromelysin-1 (P08254 whole entry): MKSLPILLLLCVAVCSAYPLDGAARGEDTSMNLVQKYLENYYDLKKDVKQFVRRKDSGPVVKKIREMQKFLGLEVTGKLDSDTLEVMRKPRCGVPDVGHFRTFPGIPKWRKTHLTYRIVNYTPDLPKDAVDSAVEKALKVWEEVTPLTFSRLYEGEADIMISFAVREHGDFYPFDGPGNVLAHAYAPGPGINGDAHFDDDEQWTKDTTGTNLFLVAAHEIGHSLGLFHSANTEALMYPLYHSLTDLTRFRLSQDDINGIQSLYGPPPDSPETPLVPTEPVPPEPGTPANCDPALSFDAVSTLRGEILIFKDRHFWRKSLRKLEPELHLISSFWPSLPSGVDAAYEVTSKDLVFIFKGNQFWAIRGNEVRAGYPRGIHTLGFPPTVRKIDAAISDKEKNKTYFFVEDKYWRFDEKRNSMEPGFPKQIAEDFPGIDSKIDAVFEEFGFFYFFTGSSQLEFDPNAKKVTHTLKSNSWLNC

[3] = target: Matrix metalloproteinase-9 (Homo sapiens, UniProt P14780); assay: Inhibition of MMP9
Sequence of Matrix metalloproteinase-9 (P14780 whole entry): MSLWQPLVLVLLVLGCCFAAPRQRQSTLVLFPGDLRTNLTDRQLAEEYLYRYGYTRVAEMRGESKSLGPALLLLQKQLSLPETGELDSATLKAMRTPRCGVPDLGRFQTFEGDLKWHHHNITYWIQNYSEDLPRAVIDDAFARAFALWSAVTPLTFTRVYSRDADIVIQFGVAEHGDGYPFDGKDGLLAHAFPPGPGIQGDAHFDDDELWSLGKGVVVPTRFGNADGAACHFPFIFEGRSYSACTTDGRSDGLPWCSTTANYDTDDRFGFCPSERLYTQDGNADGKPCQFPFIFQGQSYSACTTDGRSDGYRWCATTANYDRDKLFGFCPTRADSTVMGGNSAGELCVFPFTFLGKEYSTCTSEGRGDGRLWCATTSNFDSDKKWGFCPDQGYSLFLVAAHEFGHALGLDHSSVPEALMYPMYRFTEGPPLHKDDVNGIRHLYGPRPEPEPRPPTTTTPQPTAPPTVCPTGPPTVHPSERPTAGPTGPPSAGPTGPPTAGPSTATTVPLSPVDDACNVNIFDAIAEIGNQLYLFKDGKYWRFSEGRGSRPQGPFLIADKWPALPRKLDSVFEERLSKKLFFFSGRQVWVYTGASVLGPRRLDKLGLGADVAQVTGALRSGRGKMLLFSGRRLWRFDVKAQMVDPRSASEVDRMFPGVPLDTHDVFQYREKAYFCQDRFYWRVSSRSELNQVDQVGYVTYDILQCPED

Neutrophil collagenase = Neutrophil collagenase (Homo sapiens, UniProt P22894); assay: Inhibition of MMP8
Sequence of Neutrophil collagenase (P22894 whole entry): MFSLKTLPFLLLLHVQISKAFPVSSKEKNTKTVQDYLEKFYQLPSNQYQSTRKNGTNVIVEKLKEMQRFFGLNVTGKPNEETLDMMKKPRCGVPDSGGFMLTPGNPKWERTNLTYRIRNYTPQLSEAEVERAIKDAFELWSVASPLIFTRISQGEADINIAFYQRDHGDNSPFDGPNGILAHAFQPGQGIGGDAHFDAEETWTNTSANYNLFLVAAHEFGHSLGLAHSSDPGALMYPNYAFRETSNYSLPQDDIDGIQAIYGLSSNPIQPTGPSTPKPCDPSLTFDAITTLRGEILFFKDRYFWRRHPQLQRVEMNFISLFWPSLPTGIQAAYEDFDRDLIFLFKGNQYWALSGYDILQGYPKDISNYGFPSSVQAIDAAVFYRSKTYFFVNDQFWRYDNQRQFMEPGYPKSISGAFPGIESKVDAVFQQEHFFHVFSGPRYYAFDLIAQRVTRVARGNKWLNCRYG
Summary of the method: (§1)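 Human recombinant pro-enzymes, freshly activated with p-aminophenylmercuric acetate at 37 °C for 2 h. Used at 0.6 nM for MMP-13 and 3.8 nM for MMP-8. Incubated with compound from 1 to 5000 nM. Assay began with addition of a fluorogenic substrate (1–10 nM). Initial rates of peptide cleavage were measured fluorimetrically, with (Vi) and without (Vo) compound.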

Collagenase 3 = Collagenase 3 (Homo sapiens, UniProt P45452); assay: Inhibition of MMP13; summary of the method: as §1

Row | Structure (SMILES) | pIC50 [1] | pIC50 (Interstitial collagenase) | pIC50 [2] | pIC50 (Stromelysin-1) | pIC50 [3] | pIC50 (Neutrophil collagenase) | pIC50 (Collagenase 3)
1 | CNC(=O)[C@H](Cc1c[nH]c2ccccc12)NC(=O)[C@@H](CC(=O)NO)CC(C)C [ILOMASTAT] | 7.87 |  |  |  |  |  | 
2 | C/C=C/C=C(\CC(=O)NO)C(=O)N[C@@H](Cc1c[nH]c2ccccc12)C(=O)NC | 6.04 | 6.01 | 4.11 | 5.06 | 6.01 |  | 
3 | CNC(=O)[C@H](Cc1c[nH]c2ccccc12)NC(=O)/C(=C/C(C)C)CC(=O)NO | 8.00 | 7.74 | 8.04 |  | 7.77 |  | 
4 | CNC(=O)[C@H](Cc1c[nH]c2ccccc12)NC(=O)/C(=C/C=C/c1ccccc1)CC(=O)NO | 5.60 | 5.91 | 6.92 | 4.68 | 7.42 |  | 
5 | CCCCCC/C=C(\CC(=O)NO)C(=O)N[C@@H](Cc1c[nH]c2ccccc12)C(=O)NC | 5.58 | 4.49 | 6.91 | < 5.00 | < 5.00 | 7.00 | 6.91
6 | CNC(=O)[C@H](Cc1c[nH]c2ccccc12)NC(=O)/C(=C/CCc1ccccc1)CC(=O)NO | 4.27 | 5.04 | 6.55 | 5.72 | 7.35 |  | 
